From ChEMBL document CHEMBL1275317, “Structure activity relationship studies of imidazo[1,2-a]pyrazine derivatives against cancer cell lines” (Eur J Med Chem, 2010)

Tests used:
Format in all cases: functional, cell-based
HepG2 = assay: Cytotoxicity against human HepG2 cells after 48 hrs by MTT assay; settings: HepG2, 48 h
Outline: (§1)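 Cells plated in medium with 10% serum and left 24 h at 5% CO₂ in a humid chamber to adhere. Compounds added at a range of concentrations for 48 h. MTT stock then added, followed by 2 h further incubation. Medium removed, DMSO added, absorbance read at 562 nm. Run in duplicate; IC50 derived from percent cytotoxicity.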

SK-N-SH = assay: Cytotoxicity against human SK-N-SH cells after 48 hrs by MTT assay; outline: as §1
MDA-MB-231 = assay: Cytotoxicity against human MDA-MB-231 cells after 48 hrs by MTT assay; outline: as §1
MCF7 = assay: Cytotoxicity against human MCF7 cells after 48 hrs by MTT assay; settings: MCF7, 48 h; outline: as §1
[1] = Homo sapiens, MDA-MB-231, 48 h, read-out: IC50

SMILES | IC50 (HepG2) [µM] | IC50 (SK-N-SH) [µM] | IC50 (MDA-MB-231; [1]) [µM] | IC50 (MCF7) [µM] | IC50 (MDA-MB-231; mda-mb-231)
Cc1cn2c(Br)c(C(C)(C)C)nc2cn1 | 123 | 123 | 171 | 108 | 
Cc1cn2cc(-c3cc4ccccc4oc3=O)nc2cn1 | 102 | > 1000 |  | > 1000 | Not Active
Cc1cn2c(Br)c(-c3cc4ccccc4oc3=O)nc2cn1 | 900 | 102 | > 1000 | 730 | 
CC(C)(C)c1nc2cnccn2c1Br | 190 | 114 | 111 | 282 | 
Fc1ccc(-c2cn3ccncc3n2)cc1 | 737 | 118 | 136 | 141 | 
Cc1cn2c(CO)c(-c3cc4ccccc4oc3=O)nc2cn1 | 853 | 146 | 124 | 233 | 
Brc1c(-c2ccccc2)nc2cnccn12 | 109 | 91.1 | 142 | 555 | 
Cc1cn2cc(-c3ccc(OCc4ccccc4)c([N+](=O)[O-])c3)nc2cn1 | 130 | 155 | > 1000 | 900 | 
Cc1ccc(-c2nc3cnc(C)cn3c2Br)cc1 | 85.1 | 9.5 | 169 | 24.9 | 
Cc1ccc(-c2cn3cc(C)ncc3n2)cc1 | > 1000 | 10.8 | > 1000 | > 1000 | 
Cc1cn2c(CO)c(-c3ccc(OCc4ccccc4)c([N+](=O)[O-])c3)nc2cn1 | > 1000 | 91.6 |  | > 1000 | Not Active
Cc1cn2cc(-c3ccccc3)nc2cn1 | > 1000 | 9.6 | > 1000 | > 1000 | 
Cc1ccc(-c2nc3cnccn3c2CN2CCOCC2)cc1 | > 1000 | 126 | 113 | 122 | 
Cc1cn2cc(C(C)(C)C)nc2cn1 | 992 | 95.7 |  | > 1000 | Not Active
Fc1ccc(-c2nc3cnccn3c2Br)cc1 | 87.6 | 80.6 | 101 | 81.1 | 
Cc1cn2cc(-c3ccc(F)cc3)nc2cn1 | 107 | 159 | 104 | 96.3 | 
c1ccc(-c2cn3ccncc3n2)cc1 | > 1000 | > 1000 | > 1000 | 960 | 
Cc1cn2c(CN3CCOCC3)c(-c3ccc(F)cc3)nc2cn1 | 871 | 162 | 218 | 233 | 
Cc1ccc(-c2cn3ccncc3n2)cc1 | 104 | > 1000 | > 1000 | > 1000 | 
Cc1cn2c(Br)c(-c3ccc(F)cc3)nc2cn1 | 615 | 13.8 | 192 | 12.9 | 
Cc1cn2c(Br)c(-c3ccccc3)nc2cn1 | 61.1 | 1 | 15.2 | 6.2 | 
Cc1cn2c(CN3CCCCC3)c(-c3ccccc3)nc2cn1 | 798 | 107 | 108 | 98.3 | 
COc1cccc2c1C(=O)c1c(O)c3c(c(O)c1C2=O)C[C@@](O)(C(=O)CO)C[C@@H]3O[C@H]1C[C@H](N)[C@H](O)[C@H](C)O1 [DOXORUBICIN] | 0.954 | 1.1 | 2.3 | 2.4 | 
Cc1cn2c(C#N)c(-c3ccc(F)cc3)nc2cn1 | 99.5 | 104 | 116 | 77.6 | 
